Laboratory results reported in ChEMBL document CHEMBL4145530, “Design, synthesis and pharmacological evaluation of N-benzyl-piperidinyl-aryl-acylhydrazone derivatives as donepezil hybrids: Discovery of novel multi-target anti-alzheimer prototype drug candidates” (Eur J Med Chem, 2018).
Calls of active or inactive are those of the source. The calls are words filed in the database; no cut-off is given here.

Experiments:
[1] = biological target: Acetylcholinesterase (Electrophorus electricus) (UniProt O42275); assay: Inhibition of electric eel AChE at 100 uM using acetylthiocholine iodide as substrate preincubated for 10 mins followed by substrate addition by Ellman's method relative to control
Chain of Acetylcholinesterase (Electrophorus electricus) (O42275 24-633 limits assumed): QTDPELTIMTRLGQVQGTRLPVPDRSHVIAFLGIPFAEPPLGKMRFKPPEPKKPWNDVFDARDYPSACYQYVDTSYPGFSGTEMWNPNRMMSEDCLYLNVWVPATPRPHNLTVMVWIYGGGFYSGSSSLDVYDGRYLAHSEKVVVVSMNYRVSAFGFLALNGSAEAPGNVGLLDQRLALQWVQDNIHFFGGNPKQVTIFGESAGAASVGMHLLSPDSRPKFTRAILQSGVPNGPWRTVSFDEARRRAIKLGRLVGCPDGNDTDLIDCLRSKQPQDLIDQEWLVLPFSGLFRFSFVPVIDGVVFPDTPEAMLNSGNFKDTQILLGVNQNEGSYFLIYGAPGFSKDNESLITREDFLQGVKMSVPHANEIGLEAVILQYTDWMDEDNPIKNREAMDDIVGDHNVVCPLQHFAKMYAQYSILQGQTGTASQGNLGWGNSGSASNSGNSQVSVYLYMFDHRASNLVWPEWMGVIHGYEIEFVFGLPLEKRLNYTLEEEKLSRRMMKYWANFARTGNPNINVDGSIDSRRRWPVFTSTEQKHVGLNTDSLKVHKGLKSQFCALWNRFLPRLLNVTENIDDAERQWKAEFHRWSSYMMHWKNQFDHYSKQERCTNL

[2] = biological target: Cholinesterase (Equus caballus) (UniProt P81908); assay: (§1) Inhibition of […] preincubated for 10 mins followed by substrate addition by Ellman's method
Chain of Cholinesterase (Equus caballus) (P81908 whole entry): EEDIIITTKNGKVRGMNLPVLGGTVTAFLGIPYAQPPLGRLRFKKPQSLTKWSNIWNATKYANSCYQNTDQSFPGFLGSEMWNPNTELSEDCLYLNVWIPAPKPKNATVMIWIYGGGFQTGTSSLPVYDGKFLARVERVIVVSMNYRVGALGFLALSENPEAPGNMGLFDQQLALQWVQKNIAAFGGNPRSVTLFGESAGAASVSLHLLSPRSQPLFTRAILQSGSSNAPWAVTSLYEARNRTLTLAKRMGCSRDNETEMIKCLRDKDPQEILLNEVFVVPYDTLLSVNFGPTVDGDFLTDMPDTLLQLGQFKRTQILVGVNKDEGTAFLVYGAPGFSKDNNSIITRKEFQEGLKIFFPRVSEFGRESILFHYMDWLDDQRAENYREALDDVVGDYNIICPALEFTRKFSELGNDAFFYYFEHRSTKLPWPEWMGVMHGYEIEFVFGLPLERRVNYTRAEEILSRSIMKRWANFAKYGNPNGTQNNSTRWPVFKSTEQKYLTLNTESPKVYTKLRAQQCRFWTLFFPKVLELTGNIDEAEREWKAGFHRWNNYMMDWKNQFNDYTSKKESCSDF

[3] = biological target: Cholinesterase (Equus caballus, UniProt P81908); assay: as §1
Chain of Cholinesterase (P81908 whole entry): as above

[4] = Selectivity ratio of IC50 for equine serum BuChE to IC50 for electric eel AChE
Procedure, shortened: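 Ellman kinetic assay with Electrophorus electricus AChE (acetylthiocholine) and equine serum BuChE (butyrylthiocholine iodide), […]. Enzyme was preincubated 10 min with DTNB and compound in 0.1 M sodium phosphate, pH 7.4 (final DMSO <0.2%), before substrate was added. A412 was read every 12 s for 5 min at rt to give maximum velocity. IC50 is the geometric mean of 2–3 curves, each 6 concentrations in triplicate. Selectivity is IC50 BuChE/IC50 AChE.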

[5] = test system: Mus musculus; assay: Antinociceptive activity in formalin-induced Swiss mouse model of hyperalgesia assessed as time spent licking the injected paw in last phase at […], po pretreated for 1 hr followed by formalin injection and measured at 20 to 30 mins (reference value: 135.8 +/- 10.7 secs); type: functional
[6] = test system: Mus musculus; assay: Anti-inflammatory activity in Swiss mouse assessed as reduction in carrageenan-induced paw edema by measuring paw volume […] po pretreated for 1 hr followed by carrageenan injection and measured after 1 to 5 hrs by plethysmometric method (reference value: 67.73 +/- 4.2 uL); type: functional
Procedure, shortened: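 Male Swiss mice (22–28 g) were fasted overnight and dosed orally with vehicle (2% DMSO in sterile saline), compound or indomethacin 1 h before intraplantar carrageenan. Groups (n=10) were matched on basal paw volume. Right hind paw volume was read by plethysmometer at 1, 3 and 5 h and expressed as change from basal.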

[7] = Selectivity ratio of compound effect for inhibition of human COX2 to compound effect for inhibition of ovine COX1
Procedure, shortened: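 COX-1 or COX-2 with heme was preincubated 120 min with compound (10 µM) in assay buffer. Arachidonic acid and a chemiluminescent substrate were then added at room temperature and peroxidative activity was read for 5 s; ibuprofen was the reference. Selectivity index was taken as the ratio of maximum COX-2 inhibition to COX-1 inhibition. Two independent experiments.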

[8] = test system: Mus musculus; assay: Inhibition of serum COX1 level in Swiss mouse model of carragenan-induced paw edema at 100 mM/kg, po pretreated for 1 hr followed by carrageenan treatment measured after 3 hrs by ELISA; type: functional
Procedure, shortened: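 Swiss mice (n=8) received compound (100 mM/kg) or vehicle orally 1 h before intraplantar carrageenan; indomethacin was the positive control. Three hours later, blood was drawn from the heart under chloral hydrate anaesthesia and serum was collected. COX-1 and COX-2 protein was measured by sandwich ELISA read at 450 nm and expressed as percent COX level.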

[9] = test system: PBMC; assay: cells; type: ADME, cell-based; conditions: Homo sapiens, 6 h
[10] = test system: HepG2; assay: cells; type: ADME, cell-based; conditions: Homo sapiens, HepG2, 6 h
[11] = test system: SH-SY5Y; assay: cells; type: ADME, cell-based; conditions: Homo sapiens, 24 h
[12] = Cytotoxicity against human HepG2 cells assessed as cell viability at 20 to 40 uM after 6 hrs by trypan blue exclusion assay relative to control; type: cell-based; conditions: read-out: Activity
[13] = test system: HepG2; assay: Genotoxicity in human HepG2 cells assessed as induction of DNA damage by measuring comet tail moment at 20 to 40 uM by alkaline comet assay; type: toxicity, cell-based; conditions: hepg2, 40 µM
Procedure, shortened: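 HepG2 cells were exposed 6 h to 20 or 40 µM, then trypsinised; viability was checked by trypan blue. Cells were embedded in low-melting agarose and lysed at 4 °C, pH 10, for 24 h. DNA was unwound 20 min in pH 13 buffer, then electrophoresed 25 V/300 mA for 25 min, neutralised and stained with SYBR Green. Tail moment was scored on 50 nuclei per slide in triplicate slides; 3 independent experiments. Doxorubicin and UV light served as positive controls.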

[14] = test system: THP-1; assay: Anti-inflammatory activity in human THP1 cells assessed as inhibition of LPS-induced TNFalpha production at 10 uM after 24 hrs by ELISA relative to control; type: functional; conditions: THP-1, 24 h
Procedure, shortened: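 Human monocytic THP-1 cells (5×10^5 cells/mL) were given LPS 1 µg/mL with or without compound at 10 µM for 24 h. Cells were spun out at 500 × g and the medium kept at −80 °C. Secreted IL-1β and TNFα were measured with high-sensitivity ELISA. Three independent experiments.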

[15] = test system: Mus musculus; assay: (§2) Anti-inflammatory activity in C57Bl/6 mouse model of amyloid beta (1 to 42) oligomer-induced neuroinflammation assessed as inhibition of microgliosis in CA1 region of ipsilateral hippocampus at 100 mg/kg, ip pretreated for 1.5 hrs followed by amyloid beta (1 to 42) oligomer addition and measured after 7 days by Iba-1 staining based assay; type: functional, organism-based
Procedure, shortened: (§3)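 Male C57Bl/6 mice (25–30 g) got 100 mg/kg i.p. or vehicle 1.5 h before a unilateral right-hippocampal injection of Aβ1-42 oligomers (400 pmol/0.5 µL) or PBS. The oligomers were made by diluting the DMSO stock into PBS at 40 µM and holding at 4 °C for 48 h. After 7 days, brain sections were stained for Iba-1 (antigen retrieval, fluorescent secondary) and five CA1 images per hippocampus were taken; pixel density was read, n=10.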

[16] = test system: Mus musculus; assay: as §2, with “Proinflammatory” for “Anti-inflammatory”, “induction” for “inhibition”, “contralateral” for “ipsilateral”; type: organism-based; conditions: in vivo, 168 h; procedure, shortened: as §3
[17] = test system: SH-SY5Y; assay: Neuroprotection in human SH-SY5Y cells assessed as inhibition of amyloid beta (1 to 42) oligomer-induced neuronal death at 10 uM after 24 hrs by propidium iodide staining based fluorescence microscopic method; type: functional, cell-based
Procedure, shortened: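 After plating at 5×10^3 cells/well and growing 24 h, SH-SY5Y cells were co-exposed to compound and Aβ1-42 oligomers (10 µM) for 24 h at 37 °C. Cells were stained with propidium iodide in PBS for 10 min. Dead cells were counted by fluorescence microscopy in four fields of 50–100 cells and expressed as PI-positive/total × 100. Three independent experiments.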

[18] = test system: Mus musculus; assay: Toxicity in C57Bl/6 mouse model of amyloid beta (1 to 42) oligomer-induced neuroinflammation assessed as induction of neurodegeneration in CA1 region of contralateral hippocampus at 100 mg/kg, ip pretreated for 1.5 hrs followed by amyloid beta (1 to 42) oligomer addition and measured after 7 days by Fluoro-Jade C staining based fluorescence microscopic assay; type: organism-based; conditions: in vivo, 168 h
Procedure, shortened: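 C57Bl/6 male mice were dosed i.p. at 100 mg/kg 1.5 h before stereotactic right intrahippocampal Aβ1-42 oligomer injection (400 pmol/0.5 µL), with PBS as control. After 7 days, hippocampal sections were stained with Fluoro-Jade C (0.0001%) after NaOH/ethanol and permanganate steps. Five CA1 images per hippocampus were imaged under fluorescence and pixel intensity quantified, n=10.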

Structure (SMILES)	inhibition [1] [%]	inhibition [2]	IC50 [3] [µM]	Ratio IC50 [4]	Time [5] [s]	Activity [6] [µL]	Selectivity ratio [7]	inhibition (INH) [8] [%]	IC50 [9] [µM]	IC50 [10] [µM]	IC50 [11] [µM]	viability at 6 h, 40 µM [12] [%]	Activity [13]	inhibition at 10 µM [14] [%]	inhibition [15]	Activity [16]	inhibition [17]	Activity [18]
O=C(N/N=C/c1ccc(Cl)cc1)c1ccc(CN2CCCC(O)C2)cc1 (stereo unspecified)	> 60	Dose-dependent effect	48.2	1.9	62.88	17.14	1.27	27	> 100	> 80	> 80	> 90	Non-Toxic	98	Active	Non-Toxic	Active	Non-Toxic
O=C(N/N=C/c1ccc(F)cc1)c1ccc(CN2CCCC(O)C2)cc1 (stereo unspecified)	> 60	Dose-dependent effect	39	4.5	24.17	20	0.83	34	> 100	> 80	> 80	> 90	Non-Toxic	69	Active	Non-Toxic	Active	Toxic
